The sample as a whole holds a higher share of hits than the screen did.
LANA-nucl inh = inhibitors of KSHV LANA binding to nucleosomes | FITC-LANA1-23 / chicken nucleosome fluorescence polarization; active compounds read low | z-score (test concentration not listed) | 51,000 tested, 0.3% active;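 active = both repeat wells score below -2 in polarization z-score versus plate sample wells, excluding overly bright wells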
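System – purified chicken nucleosomes with FITC-labelled LANA N-terminal peptide (1-23) · Amount – 240 nM purified chicken nucleosomes (480 nM peptide binding sites), final · Also added – 50 nM FITC-LANA1-23 probe · Medium – TEN-BT buffer, pH 7.5 · Incubation – compound with peptide–nucleosome mix 10–45 min at room temperature · Detection – fluorescence polarization, ex 480 nm, em 535 nm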
BasE inh = blocks the Acinetobacter baumannii siderophore enzyme BasE | AID 485350 | purified BasE, fluorescence polarization binding displacement | inhibition, % (concentration not given with the values) | 84,000 tested, 0.1% active; in the data active = inhibition above about 25%, passing the limit was not always enough;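 also: 0% = negative plate control signal and 100% = positive plate control signal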
* marks the source's active call; other numbers are inactive results; · = not tested or not shown; ! = not confirmed by another sample.

SMILES	LANA-nucl inh	BasE inh
O=C(CCN1C(=O)/C(=C\C=C\c2ccco2)SC1=S)Nc1ccc(C(=O)O)c(O)c1	-0.23	32.7*
Cc1[nH]n(-c2ccccc2)c(=O)c1C=Nc1ccc(O)cc1	·	52.6*
CC(=O)N/N=C/c1ccccc1	0.0315	3.0
O=C(CSc1ccccn1)Nc1ncccn1	-0.758	6.4
CC(/C=C/c1ccccc1)=N\Nc1nc2c(c(=O)[nH]c(=O)n2C)n1CC(O)COC(C)C (stereo not drawn)	0.177	-1.0
N#C/C(=C/c1ccc(O)c(O)c1)C(=O)OC/C=C/c1ccccc1	1.26	0.2
O=C(O)c1ccccc1-c1ccccc1C(=O)O	1.32	-1.7
O=C1CSCC(=O)N1c1ccc(Cl)cc1	-0.767	1.5
COCC(=O)N(CC1CCCO1)c1nnc(C)s1 (stereo not drawn)	0.0105	-1.4
Cc1ccc(N2C(=O)c3cccc4c(N5CCN(C)CC5)ccc(c34)C2=O)c2cccnc12	-2.79*	26.6*
CCc1c(CSC(=N)N)csc1C	-0.085	-4.1
CCOC(=O)C1=C(N)Oc2cc(C)oc(=O)c2C1c1ccccc1F (stereo not drawn)	-0.569	27.7*
COC(=O)C1=CNC=C(C(=O)OC)C1c1ccccc1C	-0.573	28.5*
C=CCOc1ccc(C(=O)N2CCc3ccccc3C2)cc1	-0.468	-1.8
CN1CC=C2C(C#N)=C(N)C(C#N)(C#N)C(Cc3ccccc3)C2C1 (stereo not drawn)	-1.81	18.7
CCn1c(O)c(C=Nc2cccc3c2C(=O)NC3=O)c(=O)n(CC)c1=S	·	2.3
O=C(/C=C/c1ccccc1)Nc1cccnc1	·	36.0*
CC[C@@]1(O)C(=O)OCc2c1cc1n(c2=O)Cc2cc3c(CN(C)C)c(O)ccc3nc2-1	-9.04*!	15.3
O=C1CCC(C(=O)OCN2C(=O)c3ccccc3C2=O)=NN1	·	1.1
CCN1CC=C2C(C1)C(c1ccc(Cl)s1)C(C#N)=C(N)C2(C#N)C#N (stereo not drawn)	-5.85*	19.8
O=c1c(O)c(-c2ccc(O)c(O)c2)oc2cc(O)cc(O)c12	0.825	28.6*!
O=c1[nH]c2cc3nc(C(F)(F)C(F)(F)F)[nH]c3cc2[nH]1	0.28	2.1
CC(C)Nc1cc(N2CCN(Cc3ccc4c(c3)OCO4)CC2)c2noc3c2c1C(=O)c1ccccc1-3	2.03	-15.1
CCN(Cc1nc2ccccc2c(=O)[nH]1)Cc1nc2cc(C(F)(F)F)ccc2c(=O)[nH]1	·	-0.5
CN(C)c1ccc(C2=CC=CC(=C3C=CC(=[N+](C)C)C=C3)O2)cc1	·	7.9
SMILES	LANA-nucl inh	BasE inh
CC(=O)NN1C(=O)c2cccc3c(N(C)C)ccc(c23)C1=O	·	31.6*
CCOC(=O)Cc1nnc2c3ccccc3n(C)c2n1	-0.139	-0.3
Cc1cc(-n2c(SCC(=O)N3CCCC3)nc3n[nH]c(C)c3c2=N)ccc1Cl	-0.53	-1.2
O=C1CC2CCC(CN1)N2CC(=O)Nc1ccccc1C(F)(F)F (stereo not drawn)	0.289	0.6
CN1C/C(=N\S(=O)(=O)c2ccccc2)N(C)C1=O	0.049	-1.5
Cc1nc2ccccc2nc1OCC(=O)NCC(F)(F)F	·	-0.3
C=CCn1nnnc1SCC(=O)Nc1ccc(OC)cc1	-1.08	2.2
Cc1oc(C(=O)O)cc1COc1ccc2c3c(c(=O)oc2c1)CCCC3	·	-0.1
CCC(=O)Nc1ccc2c(c1)C(=O)NC2=O	0.196	1.7
O=C(Nc1ccccc1N1CCOCC1)c1cccc(N2C(=O)c3ccccc3C2=O)c1	·	-0.2
CCN(CC)C(=O)NCc1ccccn1	-0.214	2.5
CN(C)C(=O)COC(=O)c1ccccc1C(=O)c1ccccc1	·	1.0
Cc1ccccc1OCCC(=O)NCCc1ccccn1	·	1.1
N#Cc1ccccc1CNCc1cccs1	-2.13*	-0.1
CCOC(=O)c1ccc(NC(=O)c2ccc(C)cc2)cc1	·	4.3
CS(=O)c1scc(-c2ccc(Cl)cc2)c1C#N (stereo not drawn)	0.889	28.8*
Cc1ccnc(Cl)c1N	0.0355	44.6*
CCOC(=O)c1ccccc1NC(=O)/C(C#N)=C/c1ccc(-c2ccc(Cl)cc2)o1	-4.28*	9.7
N#CCSc1nnc(-c2ccccc2)n1-c1ccccc1	0.951	-1.0
COc1ccc(C2CC(c3ccccc3)=NN2C(=O)COC(=O)c2ccco2)cc1 (stereo not drawn)	·	-1.2
CC(CO)(CO)N=Cc1c(O)[nH]c(=O)[nH]c1=O	0.418	1.9
COC(=O)c1ccc(O)c(C(=O)OC)c1	·	1.6
Cc1[nH]n(-c2ccccc2)c(=O)c1/C=N/O	-0.0215	1.7
CCOC(=O)C1CCN(c2nc3c(S(=O)(=O)c4ccc(C)c(C)c4)nnn3c3ccsc23)CC1	-1.44	-0.9
Brc1ccc(OCCn2cnc3ccccc32)cc1	0.37	38.5*
SMILES	LANA-nucl inh	BasE inh
O=C(/C=C/c1ccccc1)Nn1cnc2c(cnn2-c2ccccc2)c1=O	-1.15	1.4
O/N=C(\Cn1cncn1)c1ccc(Cl)cc1Cl	·	1.8
COc1ccc(C2=NC3Oc4c(C)cccc4C=C3C(=O)N2)c(OC)c1OC (stereo not drawn)	0.206	0.0
CCOc1cc2c(cc1OCC)C1C(C(=O)Nc3ccc4c(c3)OCO4)c3ccccc3C(=O)N1CC2 (stereo not drawn)	0.133	2.6
O=C1CC(c2ccccc2O)=NN1	·	26.7*
O=C(Nc1ccc2c(c1)CCC2)C1CCCO1 (stereo not drawn)	-2.09*	1.2
CCCOc1ccc(Cn2cnc3ccccc32)cc1	0.176	19.1
O=C(CSc1ncccn1)N1CCc2ccccc2C1	0.45	1.2
Cc1cc(C)nc(Nc2n[nH]c(-c3cccnc3)n2)n1	-0.464	26.5*
CCN1CC=C2C(C#N)=C(N)C(C#N)(C#N)C(C)C2C1 (stereo not drawn)	-2.5*	6.3
CC(C)(C)OC(=O)N1CC=C2C(C1)C(c1cccc(F)c1)C(C#N)=C(N)C2(C#N)C#N (stereo not drawn)	1.8	-12.4
Cc1ccc(NC(=O)c2cc3c(=O)n(Cc4ccco4)ccc3nc2C)cc1	-0.429	-2.5
CCOC(=O)Nc1cccn(Cc2ccccc2F)c1=O	-1.47	-0.7
Cc1c(Cc2ccccc2)c(=O)oc2cc(OC3CCCCC3=O)ccc12 (stereo not drawn)	·	2.5
Cc1ccc(S(=O)(=O)N2C(=O)CCC2C(=O)N(Cc2nc(-c3ccccc3)no2)C(C)C)cc1 (stereo not drawn)	0.332	1.3
CC1=CC(=O)C=C(C)C1=NS(=O)(=O)c1ccccc1	·	25.8*
O=C1/C(=C/c2ccccc2)Oc2c1ccc(O)c2CN1CCCC1	2.15	0.9
O=C(O)c1ccccc1C1=Nc2ccc(O)cc2Oc2cc(O)ccc21	-6.08*	38.2
Cc1ccc(OCC(=O)NC2CCC(C)CC2)cc1C (stereo not drawn)	·	1.1
CN(C)c1ccc2c3c(cccc13)C(=O)N(c1nc3ccccc3n1C)C2=O	-0.971	0.3
COc1ccc2c(COC(=O)CC3Oc4ccccc4NC3=O)cc(=O)oc2c1 (stereo not drawn)	·	0.6
O=C(COC(=O)CCc1c[nH]c(=O)[nH]1)Nc1ccc2ccccc2c1	-1.02	0.3
Nc1nonc1-c1nc2ccccc2n1CCn1c(-c2nonc2N)nc2ccccc21	-0.578	-1.8
Cc1cccc(OCC(=O)NC2CCCC2)c1	0.052	28.9*
CCOc1ccc(N2C(=O)CC(NC3CCN(c4ncccn4)CC3)C2=O)cc1 (stereo not drawn)	-0.635	2.6
Cc1ccc(S(=O)(=O)c2nc(-c3ccccc3)oc2S(=O)(=O)c2ccc(C)cc2)cc1	-0.82	1.1
Cc1cc2nc3c(=O)n(C)c(=O)[nH]c3nc2cc1N=CN(C)C	-2.14*	36.7
COC(=O)c1cc(-c2cocc2C=C(C#N)C#N)ccc1Cl	-4.66*	6.9
O=C1c2cccc3c(N4CCOCC4)ccc(c23)C(=O)N1c1ccccc1	-3.06*	13.2

Screening data from PubChem.
